The values that follow come from PMC2818593 (Cancer prevention research (Philadelphia, Pa.), 2010).

In one series the test system is H4IIE cells. Nature of the series: GSH levels in H4IIE rat hepatoma cells. The settings on record: 24 h. It counts as cell-based. In short, it runs like this:
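H4IIE rat hepatoma cells grown in MEM with 10% heat-inactivated FBS, non-essential amino acids and 1 mM pyruvate at 37 °C, 5% CO2. 3 × 10^6 cells exposed 24 h to 10–160 µM test compound (DMSO 0.5% final as control), then lysed in pH 7.0 phosphate/EDTA. Total GSH measured by enzymatic recycling on 1 µg protein (Bradford), expressed as fold over control. Two-sided tests, p < 0.05.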

Series [1] deals with quinone reductase-1 (QR-1). Nature of the series: QR-1 activity in rat tissues after dietary ILG. The series is classed as in vivo.
Series [2] has as its system glutathione S-transferase (GST). Nature of the series: GST activity in rat tissues after dietary ILG. The conditions noted are these: 10.0 g/kg diet; liver, colon, mammary gland. The series is classed as in vivo.
The subject of series [3] is QR-1 activity in mouse Hepa 1c1c7 cells. The conditions noted are these: cited from earlier work.
Series [4] deals with carcinogen-treated mouse mammary organ culture. The settings on record: at 10 µg/mL; cited from earlier work.
The test system of the next series is GSH. Put plainly: GSH level in rat tissues after dietary ILG. The conditions noted are these: 10.0 g/kg diet; liver, colon, mammary gland. The series is classed as in vivo.
Series [5] relates to DMBA-induced mammary tumors. The conditions noted are these: preliminary study, 5.0 g/kg diet, cited from earlier work.
For series [6], the system named is DMBA-induced mammary tumors. Put plainly: DMBA-induced mammary carcinogenesis in rats. It counts as in vivo.
Series [7] can be described thus: Quantification of ILG in rat plasma and tissues by LC-MS-MS. The series is classed as in vivo.
Series [8] in a line: Metabolism of ILG in the rat. The series is classed as in vivo. The conditions noted are these: rat plasma after administration of ILG.

“And” between values parts separate entries of the source, which are not always exact repeats. Identical values can stand only once. Like-named read-outs stand apart in the source and are kept apart here. A value given as a limit tells only on which side of the number the result lay.

Take `O=c1cc(-c2ccc(Br)cc2)oc2ccccc12` [4'-Bromoflavone, reference compound]: in the series with H4IIE cells (H4IIE cells, 10 µM, positive control), the GSH levels result is “significant increase in GSH levels”.
Regarding `O=C(/C=C/c1ccc(O)cc1)c1ccc(O)cc1O` [ILG, 2′,4′,4-trihydroxychalcone], the “dose giving significant increase of total GSH” value with H4IIE cells (rat hepatoma cells) is recorded as no less than 80 µM. Moreover, the QR-1 activity result in [1] (colon, end of in vivo study) is reported as “significantly elevated”; in series [1] (liver or mammary gland tissues), “no significant induction”. Besides, the GST activity result in [2] is “significantly elevated only in the liver”. In addition, the “CD, induction of QR-1 activity” value in [3] was 2 µM. Besides, in series [4], the “inhibition in carcinogen-treated mouse mammary organ culture assay” value is 76%. Moreover, the GSH levels result in the series on GSH is reported as “significantly elevated only in the liver”. In series [5] (after 120 days), the “incidence of mammary tumors” value was “little effect on the incidence of mammary tumors”. Besides, the tumor latency entry is recorded as “increased tumor latency” in series [5] (one week prior and one week after DMBA); “increased tumor latency” in series [6] (7.5 and 10 g/kg diet during the entire study). Also, the adverse effects result in series [5] is “no adverse effects were detected”. In [6] (7.5 and 10 g/kg diet, after 84 days), the “overall tumor incidence and multiplicity” value is “increased the overall tumor incidence and multiplicity”. Further, the body weight result in [6] (between the different groups, 7.5 and 10 g/kg diet) was “no significant differences in body weight”. Moreover, the “Concentration of ILG in liver tissue” value in series [7] (7.50 g/kg diet + DMBA) is recorded as 2.56 ± 0.96 µg/g tissue; in series [7] (10.0 g/kg diet) it was 3.25 ± 1.38 µg/g tissue; in [7] (10.0 g/kg diet + DMBA), 4.71 ± 1.64 µg/g tissue. Also, the “Concentration of ILG in mammary tissue” value in series [7] (7.50 g/kg diet + DMBA) stood at 0.044 ± 0.014 µg/g tissue; in series [7] (10.0 g/kg diet), 0.094 ± 0.043 µg/g tissue; in [7] (10.0 g/kg diet + DMBA), 0.084 ± 0.040 µg/g tissue. The “Concentration of ILG in plasma” value in series [7] (7.50 g/kg diet + DMBA) is 57.81 ± 19.65 ng/mL and 57.8 ± 19.6 ng/mL; in [7] (10.0 g/kg diet), 142.2 ± 35.9 ng/mL; in [7] (10.0 g/kg diet + DMBA) it was 134.6 ± 47.2 ng/mL.
Take `O=C(/C=C/c1ccc(O)cc1)c1ccc(O[C@@H]2O[C@H](C(=O)O)[C@@H](O)[C@H](O)[C@H]2O)cc1O` [MG5, 4′-glucuronosylisoliquiritigenin]: the “relative abundance among the five glucuronides” value in series [8] is given as “most abundant”.
